Measurements reported in ChEMBL document CHEMBL1158353, “N1-Alkylated 3,4-dihydropyrimidine-2(1H)-ones: Convenient one-pot selective synthesis and evaluation of their calcium channel blocking activity” (Eur J Med Chem, 2009).

Legend:
[1] = Inhibition of calcium channel in pig carotid artery assessed as relaxation of KCl-induced tissue contraction; type: tissue-based, Sus scrofa
Summary of the method: (§1)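 Arterial strips equilibrated 90-120 min in PSS at 37 °C, pH 7.4, bubbled with 100% O₂, under ~2 g passive force (near L_0), and repeatedly contracted with 110 mM KCl (equimolar NaCl substitution) until force stabilized. Then precontracted with 110 mM KCl PSS to stable force; cumulative compound addition (1 μM to 30 mM), DMSO vehicle control. Force expressed as percent of initial maximal KCl response at each concentration.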

Sus scrofa = species: Sus scrofa; assay: Inhibition of calcium channel in pig carotid artery assessed as relaxation of KCl-induced tissue contraction at 1 uM to 30 mM; type: tissue-based; summary of the method: as §1

| SMILES | IC50 [1] [µM] | inhibition (Sus scrofa) [%] |
| --- | --- | --- |
| CCCN1C(=O)NC(c2ccccc2)C(C(=O)OCC)=C1C (stereo not drawn) | 100 | 40 |
| CCOC(=O)C1=C(C)N(CC)C(=O)NC1c1ccccc1 (stereo not drawn) | 100 | 40 |
| CCCCN1C(=O)NC(c2ccccc2)C(C(=O)OCC)=C1C (stereo not drawn) | 100 | 40 |
| COC(=O)C1=C(C)NC(C)=C(C(=O)OC)C1c1ccccc1[N+](=O)[O-] [NIFEDIPINE] | 10 |  |
| C=CCN1C(=O)NC(c2ccccc2)C(C(=O)OCC)=C1C (stereo not drawn) | 100 | 40 |
| CCCCCN1C(=O)NC(c2ccccc2)C(C(=O)OCC)=C1C (stereo not drawn) | 100 | 40 |
| CCCCCCCCCCN1C(=O)NC(c2ccccc2)C(C(=O)OCC)=C1C (stereo not drawn) | 100 | 40 |
